Results from ChEMBL document CHEMBL3526142, “Biotransformation of a novel antimitotic agent, I-387, by mouse, rat, dog, monkey, and human liver microsomes and in vivo pharmacokinetics in mice” (Drug Metab Dispos, 2011).

Tests used:
[1] = Terminal half life in ICR mouse at 15 mg/kg, ip by LC-MS/MS analysis; type: ADME, organism-based; set-up: dose 15 mg/kg, route intraperitoneal; settings: in vivo, read-out: beta t1/2 (converted)
How it was run: (§1)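 Male ICR mice (20–25 g) given the compound intraperitoneally or by gavage in 10% DMSO/PEG300. Three to four mice were sacrificed per time point and plasma collected from the vena cava. Plasma was precipitated with acetonitrile containing internal standard and analysed by LC-MS/MS. Noncompartmental analysis of mean concentration-time data: terminal t1/2 = ln2/λz; Tmax by inspection; n = 3/dose group.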

[2] = Tmax in ICR mouse at 5 mg/kg, ip by LC-MS/MS analysis; type: ADME, organism-based; set-up: dose 5 mg/kg, route intraperitoneal; settings: in vivo; how it was run: as §1
[3] = Oral bioavailability in ICR mouse at 5 mg/kg via gavage after 30 mins by LC-MS/MS analysis; type: ADME, organism-based; settings: in vivo
How it was run: (§2)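 Male ICR mice (5–6 weeks, 20–25 g) dosed by gavage in 10% DMSO in PEG300. Three to four mice per time point were euthanized under isoflurane and blood taken from the posterior vena cava. Plasma was acetonitrile-precipitated and analysed by LC-MS/MS (MRM m/z 388.2→192). Tmax read by visual inspection. F = (AUC_oral × dose_iv)/(AUC_iv × dose_oral), with AUC_inf by trapezoidal rule; n = 3/dose group.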

[4] = Cmax in ICR mouse at 5 mg/kg, iv by LC-MS/MS analysis; type: ADME, organism-based; set-up: dose 5 mg/kg, route intravenous; settings: in vivo
How it was run: (§3)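 Male ICR mice (5–6 weeks, 20–25 g), single doses of 1, 5 or 15 mg/kg in 10% DMSO/PEG300, given iv by tail vein, ip, or orally by gavage. Three to four mice per time point, euthanized under isoflurane, blood drawn from posterior vena cava. Plasma protein precipitated with acetonitrile containing internal standard, then LC-MS/MS (MRM m/z 388.2→192). Noncompartmental analysis of mean concentration-time data, AUCinf by trapezoidal rule with extrapolation, CL = dose/AUCinf, Cmax read from the curve. F = (AUCnon-iv × dose iv)/(AUCiv × dose non-iv). n = 3 per dose group.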

[5] = Mean residence time (infinity) in ICR mouse at 1 mg/kg, po via gavage by LC-MS/MS analysis; type: ADME, organism-based; set-up: dose 1 mg/kg, route oral; settings: in vivo; how it was run: as §3
[6] = Drug metabolism in mouse liver microsomes assessed as (3-(1H-indol-2-yl)phenyl)(3,4,5-trimethoxyphenyl)methanol formation at 0.5 uM after 2 hrs by LC-MS/MS analysis in presence of 3 mM NADPH; type: ADME
How it was run: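 Pooled liver microsomes (1 mg/ml protein) incubated with 0.5 µM substrate and 3 mM NADPH in 65 mM potassium phosphate, pH 7.4, 1% methanol, at 37°C for 2 h. Stopped with ice-cold acetonitrile containing internal standard, centrifuged. Supernatant analysed by LC-MS/MS on a C18 column, 15-min gradient, with product ion scans for metabolite identification.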

[7] = Terminal half life in ICR mouse at 15 mg/kg, iv by LC-MS/MS analysis; type: ADME, organism-based; set-up: dose 15 mg/kg, route intravenous; settings: in vivo, read-out: beta t1/2 (converted)
How it was run: (§4)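 Tail-vein injection in male ICR mice (5–6 weeks), vehicle 10% DMSO in PEG300. Serial terminal sampling of 3–4 mice per time point, with posterior vena cava blood. Plasma was acetonitrile-precipitated and measured by LC-MS/MS. Noncompartmental analysis of mean data: t1/2 = ln2/λz, CL = dose/AUC_inf, Vd_ss = CL × MRT_inf; n = 3/dose group.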

[8] = Tmax in ICR mouse at 15 mg/kg, po by LC-MS/MS analysis; type: ADME, organism-based; set-up: dose 15 mg/kg, route oral; settings: in vivo; how it was run: as §2
[9] = Terminal half life in ICR mouse at 1 mg/kg, ip by LC-MS/MS analysis; type: ADME, organism-based; set-up: dose 1 mg/kg, route intraperitoneal; settings: in vivo, read-out: beta t1/2 (converted); how it was run: as §1
[10] = Metabolic stability in mouse liver microsomes assessed as half life during phase 1 at 0.5 uM by LC-MS/MS analysis in presence of 3 mM NADPH and absence of UDPGA; type: ADME; settings: read-out: alphat1/2
How it was run: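 Pooled liver microsomes at 1 mg/ml protein with 3 mM NADPH, 0.5 μM substrate in 65 mM potassium phosphate pH 7.4, 1% methanol, 37°C. Incubations stopped at 10, 20, 30, 60 and 90 min with ice-cold acetonitrile plus internal standard, then LC-MS/MS of parent remaining relative to time 0. Half-life from a two-parameter single exponential decay fit; n = 2 to 3.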

[11] = Cmax in ICR mouse at 15 mg/kg, iv by LC-MS/MS analysis; type: ADME, organism-based; set-up: dose 15 mg/kg, route intravenous; settings: in vivo; how it was run: as §3
[12] = Tmax in ICR mouse at 15 mg/kg, ip by LC-MS/MS analysis; type: ADME, organism-based; set-up: dose 15 mg/kg, route intraperitoneal; settings: in vivo; how it was run: as §1
[13] = Tmax in ICR mouse at 5 mg/kg, po by LC-MS/MS analysis; type: ADME, organism-based; set-up: dose 5 mg/kg, route oral; settings: in vivo; how it was run: as §2
[14] = AUC (infinity) in ICR mouse at 1 mg/kg, iv by LC-MS/MS analysis; type: ADME, organism-based; set-up: time infinity, dose 1 mg/kg, route intravenous; settings: plasma; how it was run: as §3
[15] = Terminal half life in ICR mouse at 1 mg/kg, iv by LC-MS/MS analysis; type: ADME, organism-based; set-up: dose 1 mg/kg, route intravenous; settings: in vivo, read-out: beta t1/2 (converted); how it was run: as §4
[16] = Metabolic stability in human liver microsomes assessed as half life during phase 1 at 0.5 uM by LC-MS/MS analysis in presence of 3 mM NADPH and absence of UDPGA; type: ADME; settings: read-out: alphat1/2
How it was run: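 Pooled liver microsomes (1 mg/ml) incubated with 0.5 µM substrate and 3 mM NADPH in 65 mM potassium phosphate, pH 7.4, 1% methanol, at 37°C. The phase I+II set also had 5 mM UDPGA, 5 mM D-saccharolactone, 50 µg/ml alamethicin and 3 mM MgCl2. Stopped at 10–90 min with cold acetonitrile plus internal standard. Parent remaining by LC-MS/MS relative to time 0. t1/2 from a two-parameter single exponential decay fit; n = 2–3.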

[17] = Mean residence time (infinity) in ICR mouse at 15 mg/kg, po via gavage by LC-MS/MS analysis; type: ADME, organism-based; set-up: dose 15 mg/kg, route oral; settings: in vivo; how it was run: as §3
[18] = AUC (infinity) in ICR mouse at 5 mg/kg, po via gavage by LC-MS/MS analysis; type: ADME, organism-based; set-up: time infinity, dose 5 mg/kg, route oral; settings: plasma; how it was run: as §3
[19] = Cmax in ICR mouse at 1 mg/kg, ip by LC-MS/MS analysis; type: ADME, organism-based; set-up: dose 1 mg/kg, route intraperitoneal; settings: in vivo; how it was run: as §3
[20] = Metabolic stability in mouse liver microsomes assessed as half life during phase 1 and 2 at 0.5 uM by LC-MS/MS analysis in presence of 3 mM NADPH and […] UDPGA; type: ADME; settings: read-out: alphat1/2
[21] = Volume of distribution at steady state in ICR mouse at 5 mg/kg, iv by LC-MS/MS analysis; type: ADME, organism-based; set-up: dose 5 mg/kg, route intravenous; settings: in vivo, read-out: Vdss; how it was run: as §4
[22] = Oral bioavailability in ICR mouse at 15 mg/kg via gavage after 30 mins by LC-MS/MS analysis; type: ADME, organism-based; settings: in vivo; how it was run: as §2
[23] = Terminal half life in ICR mouse at 5 mg/kg, iv by LC-MS/MS analysis; type: ADME, organism-based; set-up: dose 5 mg/kg, route intravenous; settings: in vivo, read-out: beta t1/2 (converted); how it was run: as §4
[24] = Antitumor activity against human MESSA/DX5 cells xenografted in nu/nu mouse assessed as decrease in tumor growth at 10 mg/kg, ip 2 days per week for weeks; type: functional; settings: MES-SA/Dx5, ip, 48 h, route intraperitoneal
[25] = Cmax in ICR mouse at 5 mg/kg, ip by LC-MS/MS analysis; type: ADME, organism-based; set-up: dose 5 mg/kg, route intraperitoneal; settings: in vivo; how it was run: as §3
[26] = Plasma concentration in ICR mouse at 15 mg/kg, ip measured for 30 hrs by LC-MS/MS analysis; type: ADME, organism-based; set-up: dose 15 mg/kg, route intraperitoneal
How it was run: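 Male ICR mice given 15 mg/kg intraperitoneally in 10% DMSO/PEG300. Plasma from 3–4 mice per time point was collected via the posterior vena cava, protein-precipitated with acetonitrile plus internal standard, and quantified by LC-MS/MS (MRM m/z 388.2→192).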

`COc1cc(C(=O)c2cccc(-c3cc4ccccc4[nH]3)c2)cc(OC)c1OC` showed a half-life [1] of 8.3 h, a Tmax [2] of 5 min and a bioavailability [3] of 13%. For the same molecule, the Cmax [4] was 2860 ng/mL, the MRT inf [5] was 9 h and the Drug metabolism [6] was “metabolite_detected”. It also gave a half-life [7] of 8.9 h, a Tmax [8] of 0.5 h and a half-life [9] of 8 h. It also gave a half-life at 0.5 µM [10] of 0.617 h, a Cmax [11] of 7530 ng/mL and a Tmax [12] of 0.167 h. It also gave a Tmax [13] of 0.5 h, an AUC(0-inf) [14] of 617 ng·h/mL and a half-life [15] of 7 h. For the same molecule, the half-life at 0.5 µM [16] was 0.4 h, the MRT inf [17] was 8.9 h and the AUC(0-inf) [18] was 517 ng·h/mL. The Cmax [19] was 250 ng/mL, the half-life at 0.5 µM [20] was 0.65 h and the Vd [21] was 3.8 L/kg. The bioavailability [22] was 8%, the half-life [23] was 4.3 h and the inhibition in vivo at 10 mg/kg [24] was 76%. For the same molecule, the Cmax [25] was 1440 ng/mL and the concentration at 30 h [26] was > 71 ng/mL.
